Screening data: PubChem, several laboratories
EP2 modulator – modulates human prostaglandin E2 receptor EP2 signaling. P43116. EP2-expressing cells, cAMP HTRF FRET, PGE2 co-stimulation. induction, % at 25 µM. actives 0.83% (n = 260,000). AID 940;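 active = compounds whose cAMP rise, as percent of the full-agonist control response, exceeds 60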;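 also: rat C6 glioma line stably carrying human EP2 under a CMV promoter; the protocol text gives 20 µM as final concentration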
hK5 inh – kallikrein 5 (human) inhibition; actives 0.59% (n = 210,000); AID 873; inhibition, % at 5 µM; recombinant hK5, fluorogenic AMC substrate cleavage;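 active = inhibition of 40% or more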
Target sequence (Q9Y337 67-293 limits assumed): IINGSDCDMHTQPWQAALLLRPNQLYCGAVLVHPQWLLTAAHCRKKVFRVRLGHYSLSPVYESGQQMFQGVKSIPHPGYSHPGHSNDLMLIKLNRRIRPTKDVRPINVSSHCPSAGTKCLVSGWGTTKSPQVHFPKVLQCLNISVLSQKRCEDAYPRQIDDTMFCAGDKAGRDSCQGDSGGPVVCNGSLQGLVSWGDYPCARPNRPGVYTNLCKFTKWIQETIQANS
EP2 antag – EP2 receptor (human) inhibition; C6 glioma cells expressing human EP2, cAMP TR-FRET; cells stimulated with saturating PGE2; inhibition, % at 25 µM; actives 0.52% (n = 260,000); AID 1422;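 active = percent inhibition above 40 after rounding to a whole number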;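 also: rat C6 glioma host cells with rolipram phosphodiesterase inhibitor present; the protocol text gives 20 µM as final concentration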
Thrombin inh – inhibitors of human thrombin. inhibition, % at 5 µM. alpha-thrombin, Boc-VPR-AMC fluorogenic substrate cleavage. AID 1046. P00734. actives 0.26% (n = 220,000);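 active = inhibition at or above 40%; inactive = inhibition below 40%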
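Assay system: human alpha-thrombin enzyme. Reagent: Boc-VPR-AMC substrate, 15 µM final. Compound dosing: one concentration per compound, 5 µM, with 0.2% DMSO. Incubation: room-temperature reaction. Technique: AMC fluorescence, 355/460 nm. Measure: % inhibition relative to enzyme controls and enzyme-free blanks.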
FXIIa inh 1536 – inhibitors of human coagulation factor XIIa. AID 800. purified FXIIa, Boc-QGR-AMC fluorogenic substrate, 2 h. inhibition, % at 5 µM. actives 0.3% (n = 220,000). P00748; in the data active = inhibition above about 40%
FXIa inh 1536 – factor XIa (human) inhibition | P03951 | purified FXIa, Boc-Glu-Ala-Arg-AMC fluorogenic substrate | inhibition, % at 5 µM | actives 0.14% (n = 220,000);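 active = inhibition of at least 40%; inactive = inhibition below 40%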;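 also: fluorescence of freed AMC excited at 355 nm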
Numbers stand for hits; . = inactive; / = no result given; ! = not active in a repeat. In the library only some 2.1% were active in any assay of this set; here they are far more common.

SMILES	EP2 modulator	hK5 inh	EP2 antag	Thrombin inh	FXIIa inh 1536	FXIa inh 1536
CN1CCN(CCNC(=O)c2cn(Cc3ccccc3F)nn2)CC1	.	.	.	.	60	.
CCN1C(=O)/C(=C2\SC(=S)N(CCCOC)C2=O)c2ccccc21	.	.	.	.	.	.
Cc1ccc(C)c(NC(=O)C2CCCN(S(=O)(=O)c3ccc(-n4cnnn4)cc3)C2)c1 (stereo unspecified)	.	/	.	/	/	/
Oc1cc(O)c2c(c1)O[C@@H](c1ccc(O)c(O)c1)[C@H](O[C@@]1(c3cc(O)c(O)c(O)c3)Oc3cc(O)cc(O)c3[C@H](O)[C@H]1O)C2	.	/	57	/	/	/
Cc1cc(NC(=O)CN2CCCCC2)no1	.	.	.	/	.	.
CCc1cc2ccc(OC)cc2nc1SCC(=O)NCCc1ccc(OC)c(OC)c1	74	/	.	/	/	/
O=C(CN1CCCCC1)Nc1ccccc1F	.	/	.	/	/	/
Cc1sc2nc(C(C)C)n3c(SCC(=O)NC4CCCC4)nnc3c2c1C	.	/	.	/	/	/
CCOC(=O)c1c(C)nc(-c2ccccc2)nc1NC(=O)CC	.	58.2	.	.	.	.
Cn1cccc1-c1nc2ccc(NC(=O)c3cccs3)cc2[nH]1	.	.	47.6	.	.	.
CCc1c(C)nc2c(C)c(-c3ccccc3)[nH]n2c1=O	.	/	.	/	/	/
Cc1ccc(C(=O)NCCNc2ccc(Cl)cc2[N+](=O)[O-])o1	.	.	.	.	59.9	.
O=C(c1ccccc1)c1coc2ccc(O)c(CN3CCOCC3)c12	.	.	.	.	.	.
COc1cc(OC)cc(C(=O)Nc2ccc(C)cn2)c1	.	/	.	/	/	/
N#Cc1c(NC(=O)C(F)(F)F)sc2c3c(=O)c4ccccc4c(=O)c=3oc3ccccc3c12	.	/	42.0	/	/	/
Cn1c(NN)nc2c(c1=O)C1(CCCC1)Cc1ccccc1-2	.	/	.	/	/	/
O=C(Cc1ccsc1)N1CCC(n2nc(-c3ccco3)ccc2=O)CC1	.	/	/	/	/	/
O=C(c1cc2sccc2n1Cc1ccccc1)N1CCCCC1	.	/	.	/	/	/
CCN(Cc1ccccc1)C(c1ccccn1)c1nnnn1C1CCCCC1 (stereo unspecified)	63.8!	.	.	.	.	.
Cc1cc2ccc(OC(=O)c3ccc(N=C(N)N)cc3)cc2oc1=O	.	/	116.0	/	/	/
COc1cc(C(c2nnnn2C2CCCC2)N2CCN(c3ccc(F)cc3)CC2)cc(OC)c1OC (stereo unspecified)	.	/	.	/	/	/
CC[C@H]1CN(C)[C@@H]2Cc3c([nH]c4ccccc34)C(=O)C[C@H]1[C@H]2C(=O)OC	.	/	52	/	/	/
CCCN1Cc2cccc(C(=O)Nc3ccc4c(c3)OCO4)c2C1=O	.	.	/	.	.	.
O=C(NCCc1ccc2c(c1)OCCO2)c1cc(F)cc(F)c1	.	.	.	.	.	.
CSc1ccc(NC(=O)Nc2ccc(C(=O)NCC(=O)O)cc2)cc1	.	63.6	.	.	.	.
SMILES	EP2 modulator	hK5 inh	EP2 antag	Thrombin inh	FXIIa inh 1536	FXIa inh 1536
CC1(CC(=O)NNC(=S)Nc2ccccc2)OCCO1	.	/	.	/	/	/
Cc1ccc(-n2c(C)cc(/C=N/NC(=O)CN(c3ccc(C)cc3C)S(C)(=O)=O)c2C)cc1	.	42	.	.	.	.
CCC(=O)Nc1nc(-c2ccccc2)nc(SC)c1C(C)=O	.	.	.	.	.	.
CCOC(=O)CC(=O)CSc1nc2c(C)ccc(C)c2cc1CC	95.2	/	.	/	/	/
CCN1CCN(c2ccc(NC(=O)c3ccc([N+](=O)[O-])o3)cc2)CC1	.	/	95.1	/	/	/
COc1ccc(CCNC(=O)CSc2nnc(-c3ccc(F)cc3)o2)cc1OC	.	130	.	.	.	.
C(=Nc1ccc2c(c1)Cc1ccccc1-2)c1ccccn1	.	/	.	/	/	/
COc1ccc(CN(Cc2cnc(C(C)C)nc2)CC2CCCO2)c(OC)c1 (stereo unspecified)	.	/	.	/	/	/
CCOc1ccc(CCNC(=O)c2cc3ccccn3n2)cc1OCC	.	60	.	.	.	.
CC1CCN(CC(=O)Nc2ccccc2C#N)CC1	.	.	.	42.5	.	.
